The text below walks through data of ChEMBL document CHEMBL1135620, “Cyclosporins: structure-activity relationships for the inhibition of the human FPR1 formylpeptide receptor” (J Med Chem, 2002).

Molecules are shown by their SMILES.

This assay deals with T1, fMet-Leu-Phe receptor (Homo sapiens) (UniProt P21462).
T1 sequence (whole entry): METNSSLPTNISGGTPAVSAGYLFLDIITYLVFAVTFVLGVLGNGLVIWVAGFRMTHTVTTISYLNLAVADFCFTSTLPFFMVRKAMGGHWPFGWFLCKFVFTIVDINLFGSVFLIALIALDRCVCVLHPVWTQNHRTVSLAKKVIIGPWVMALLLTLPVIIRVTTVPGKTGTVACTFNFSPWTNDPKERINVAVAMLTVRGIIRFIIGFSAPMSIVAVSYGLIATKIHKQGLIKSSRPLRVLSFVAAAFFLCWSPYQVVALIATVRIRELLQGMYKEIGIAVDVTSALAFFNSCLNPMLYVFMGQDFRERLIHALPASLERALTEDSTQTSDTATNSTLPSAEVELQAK
The assay can be described thus: Inhibitory activity against Human formylpeptide receptor (FPR) of human leukemia HL-60 cells. In kind it is cell-based. Put shortly:
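HL-60 cells differentiated 48 h with 0.2 mM dibutyryl cAMP, washed, then treated with 5 μM cytochalasin B (5–10 min, 37 °C). Stimulated 10 min with 30 nM f-MLF. N-acetyl-β-D-glucosaminidase release read at 410 nm on p-nitrophenyl substrate after spontaneous-release subtraction. Duplicate wells; IC20/IC50 as mean ± SD of independent experiments.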
One may read the IC20 as the point of the concentration-response curve where the effect stands at 20%. A low value points to an effect from little substance. With `C/C=C/C[C@@H](C)[C@@H](O)[C@H]1C(=O)N[C@@H](CC)C(=O)NCC(=O)N(C)[C@H](CC(C)C)C(=O)N[C@H](C(C)C)C(=O)N(C)[C@H](CC(C)C)C(=O)N[C@@H](C)C(=O)N[C@H](CO)C(=O)N(C)[C@@H](CC(C)C)C(=O)N(C)[C@@H](CC(C)C)C(=O)N(C)[C@@H](C(C)C)C(=O)N1C`, the IC20 turned out to be 1.9 µM.

In the case of `C/C=C/C[C@@H](C)C[C@H]1C(=O)N[C@@H](CC)C(=O)N(C)CC(=O)N(C)[C@H](CC(C)C)C(=O)N[C@H](C(C)C)C(=O)N(C)[C@H](CC(C)C)C(=O)N[C@@H](C)C(=O)N[C@H](C)C(=O)N(C)[C@@H](CC(C)C)C(=O)N(C)[C@@H](CC(C)C)C(=O)N(C)[C@@H](C(C)C)C(=O)N1C`, it took 2.4 µM to reach the 20% level (IC20).

Compound `CC/C=C/C[C@@H](C)[C@@H](O)[C@H]1C(=O)N[C@@H](CC)C(=O)N(C)CC(=O)N(C)[C@H](CC(C)C)C(=O)N[C@H](C(C)C)C(=O)N(C)[C@H](CC(C)C)C(=O)N[C@@H](CC)C(=O)N[C@H](C)C(=O)N(C)[C@@H](CC(C)C)C(=O)N(C)[C@@H](CC(C)C)C(=O)N(C)[C@@H](C(C)C)C(=O)N1C` had an IC20 of more than 10 µM.

On to `C/C=C/C[C@@H](C)[C@@H](O)[C@H]1C(=O)N[C@@H](CCC)C(=O)N(C)CC(=O)N(C)[C@H](CC(C)C)C(=O)N[C@H](C(C)C)C(=O)N(C)[C@H](CC(C)C)C(=O)N[C@@H](C)C(=O)N[C@H](C)C(=O)N[C@@H](CC(C)C)C(=O)N(C)[C@@H](CC(C)C)C(=O)N(C)[C@@H](C(C)C)C(=O)N1C`, for which the 20% effect level (IC20) was put at 2.1 µM.

In the case of `C/C=C/C[C@@H](C)[C@@H](O)[C@H]1C(=O)N[C@@H]([C@@H](C)O)C(=O)NCC(=O)N(C)[C@H](CC(C)C)C(=O)N[C@@H](CC(C)C)C(=O)N(C)[C@H](CC(C)C)C(=O)N[C@@H](C)C(=O)N[C@](O)(C(C)C)C(=O)N(C)[C@@H](CC(C)C)C(=O)N[C@@H](CC(C)C)C(=O)N(C)[C@@H](C(C)C)C(=O)N1C`, it took 0.13 µM to reach the 20% level (IC20).

As for `C/C=C/C[C@@H](C)[C@@H](O)[C@H]1C(=O)N[C@@H]([C@@H](C)O)C(=O)N(C)CC(=O)N(C)[C@H](CC(C)C)C(=O)N[C@H](C(C)C)C(=O)N(C)[C@H](CC(C)C)C(=O)N[C@@H](C)C(=O)N[C@H](C)C(=O)N(C)[C@@H](CC(C)C)C(=O)N[C@@H](CC(C)C)C(=O)N(C)[C@@H](C(C)C)C(=O)N1C`, the 20% effect level (IC20) was put at 2.05 µM.

The compound `CC/C=C/C[C@@H](C)[C@@H](O)[C@H]1C(=O)N[C@@H](CC)C(=O)N(C)CC(=O)N(C)[C@H](CC(C)C)C(=O)N[C@H](C(C)C)C(=O)N(C)[C@@H](C)C(=O)N[C@@H](C)C(=O)N[C@H](C)C(=O)N(C)[C@@H](CC(C)C)C(=O)N(C)[C@@H](CC(C)C)C(=O)N(C)[C@@H](C(C)C)C(=O)N1C` registered an IC20 of more than 10 µM.

Compound `C/C=C/C[C@@H](C)[C@@H](O)[C@H]1C(=O)N[C@@H](CC)C(=O)N(C)CC(=O)N[C@@H](CC(C)C)C(=O)N[C@H](C(C)C)C(=O)N(C)[C@H](CC(C)C)C(=O)N[C@@H](C)C(=O)N[C@H](C)C(=O)N(C)[C@@H](CC(C)C)C(=O)N(C)[C@@H](CC(C)C)C(=O)N(C)[C@@H](C(C)C)C(=O)N1C` registered an IC20 of more than 10 µM.

Compound `CC/C=C/C[C@@H](C)[C@@H](O)[C@H]1C(=O)N[C@@H](CC)C(=O)N(C)CC(=O)N(C)[C@@H]([C@@H](C)CC)C(=O)N[C@H](C(C)C)C(=O)N(C)[C@H](CC(C)C)C(=O)N[C@@H](C)C(=O)N[C@H](C)C(=O)N(C)[C@@H](CC(C)C)C(=O)N(C)[C@@H](CC(C)C)C(=O)N(C)[C@@H](C(C)C)C(=O)N1C` gave an IC20 of 1 µM.

The compound `C/C=C/C[C@@H](C)[C@@H](O)[C@H]1C(=O)N[C@@H]([C@@H](C)O)C(=O)N(C)CC(=O)N(C)[C@H](CC(C)C)C(=O)N[C@@H](CC(C)C)C(=O)N(C)[C@H](CC(C)C)C(=O)N[C@@H](C)C(=O)N[C@H](C)C(=O)N(C)[C@@H](CC(C)C)C(=O)N[C@@H](C)C(=O)N(C)[C@@H](C(C)C)C(=O)N1C` came in with an IC20 of 0.8 µM.

`C/C=C/C[C@@H](C)[C@@H](O)[C@H]1C(=O)N[C@@H]([C@@H](C)O)C(=O)N(C)CC(=O)N(C)[C@H](CC(C)C)C(=O)N[C@@H](C(C)C)C(=O)N(C)[C@H](CC(C)C)C(=O)N[C@@H](C)C(=O)N[C@](O)(C(C)C)C(=O)N(C)[C@@H](CC(C)C)C(=O)N[C@@H](CC(C)C)C(=O)N(C)[C@@H](C(C)C)C(=O)N1C` came in with an IC20 of 0.93 µM.

On to `CC/C=C/C[C@@H](C)[C@@H](O)[C@H]1C(=O)N[C@@H](CC)C(=O)N(C)CC(=O)N(C)[C@@H](Cc2ccccc2)C(=O)N[C@H](C(C)C)C(=O)N(C)[C@H](CC(C)C)C(=O)N[C@@H](C)C(=O)N[C@H](C)C(=O)N(C)[C@@H](CC(C)C)C(=O)N(C)[C@@H](CC(C)C)C(=O)N(C)[C@@H](C(C)C)C(=O)N1C`, for which the concentration for an effect of 20% (IC20) was 4 µM.

As to `C/C=C/C[C@@H](C)[C@@H](O)[C@H]1C(=O)N[C@@H](CC)C(=O)N(C)CC(=O)N(C)[C@H](CC(C)C)C(=O)N[C@H](C(C)C)C(=O)N(C)[C@H](CC(C)C)C(=O)N[C@@H](C)C(=O)N[C@H](C)C(=O)N(C)[C@@H](CC(C)C)C(=O)N(C)[C@@H](CC(C)C)C(=O)N(C)[C@@H](C)C(=O)N1C`, the IC20 was 0.31 µM.

Compound `C/C=C/C[C@@H](C)[C@@H](O)[C@H]1C(=O)N[C@@H]([C@@H](C)O)C(=O)N(C)CC(=O)N(C)[C@H](CC(C)C)C(=O)N[C@@H]([C@@H](C)CC)C(=O)N(C)[C@H](CC(C)C)C(=O)N[C@@H](C)C(=O)N[C@H](C)C(=O)N(C)[C@@H](CC(C)C)C(=O)N(C)[C@@H](CC(C)C)C(=O)N(C)[C@@H](C(C)C)C(=O)N1C` returned an IC20 of 0.09 µM.

Turning to `CC/C=C/C[C@@H](C)[C@@H](O)[C@H]1C(=O)N[C@@H](CCC)C(=O)N(C)CC(=O)N(C)[C@H](CC(C)C)C(=O)N[C@H](C(C)C)C(=O)N(C)[C@H](CC(C)C)C(=O)N[C@@H](C)C(=O)N[C@H](C)C(=O)N(C)[C@@H](CC(C)C)C(=O)N(C)[C@@H](CC(C)C)C(=O)N(C)[C@@H](C(C)C)C(=O)N1C`, the IC20 amounted to 2.6 µM.

Compound `C/C=C/C[C@@H](C)[C@@H](O)[C@H]1C(=O)N[C@@H](CC)C(=O)N(C)CC(=O)N(C)[C@H](CC(C)C)C(=O)N[C@H](C(C)C)C(=O)N[C@@H](CC(C)C)C(=O)N[C@@H](C)C(=O)N[C@H](C)C(=O)N(C)[C@@H](CC(C)C)C(=O)N[C@@H](CC(C)C)C(=O)N(C)[C@@H](C(C)C)C(=O)N1C` came in with an IC20 of 0.37 µM.

Take `C/C=C/C[C@@H](C)[C@@H](O)[C@H]1C(=O)N[C@@H](CC)C(=O)N(C)CC(=O)N[C@@H](C(C)C)C(=O)N[C@H](C(C)C)C(=O)N(C)[C@H](CC(C)C)C(=O)N[C@@H](C)C(=O)N[C@H](C)C(=O)N(C)[C@@H](CC(C)C)C(=O)N(C)[C@@H](CC(C)C)C(=O)N(C)[C@@H](C(C)C)C(=O)N1C`: the IC20 is more than 10 µM.

In the case of `C/C=C/C[C@@H](C)[C@@H](O)[C@H]1C(=O)N[C@@H]([C@@H](C)O)C(=O)N(C)CC(=O)N[C@@H](CC(C)C)C(=O)N[C@@H](CC(C)C)C(=O)N(C)[C@H](CC(C)C)C(=O)N[C@@H](C)C(=O)N[C@](O)(C(C)C)C(=O)N(C)[C@@H](CC(C)C)C(=O)N[C@@H](CC(C)C)C(=O)N(C)[C@@H](C(C)C)C(=O)N1C`, it took 0.14 µM to reach the 20% level (IC20).

In turn, `CCC[C@@H]1NC(=O)[C@H](CC(C)C)N(C)C(=O)[C@H](C(C)C)N(C)C(=O)[C@H](CC(C)C)N(C)C(=O)[C@H](CC(C)C)N(C)C(=O)[C@@H](C)NC(=O)[C@H](C)NC(=O)[C@@H](CC(C)C)N(C)C(=O)[C@H](C(C)C)NC(=O)[C@@H](CC(C)C)N(C)C(=O)CN(C)C1=O` showed an IC20 of 7.6 µM.

Compound `CC[C@@H]1NC(=O)[C@H](CC(C)C)N(C)C(=O)[C@H](C(C)C)N(C)C(=O)[C@H](CC(C)C)N(C)C(=O)[C@H](CC(C)C)N(C)C(=O)[C@@H](C)NC(=O)[C@H](C)NC(=O)[C@@H](CC(C)C)N(C)C(=O)[C@@H](C(C)C)NC(=O)[C@@H](CC(C)C)N(C)C(=O)CN(C)C1=O` displayed an IC20 of more than 10 µM.

`CC/C=C/C[C@@H](C)[C@@H](O)[C@H]1C(=O)N[C@@H](CC)C(=O)N(C)CC(=O)N(C)[C@@H](C(C)C)C(=O)N[C@H](C(C)C)C(=O)N(C)[C@H](CC(C)C)C(=O)N[C@@H](C)C(=O)N[C@H](C)C(=O)N(C)[C@@H](CC(C)C)C(=O)N(C)[C@@H](CC(C)C)C(=O)N(C)[C@@H](C(C)C)C(=O)N1C` came in with an IC20 of 1.44 µM.

`CC[C@@H]1NC(=O)[C@H](C2CCCCC2C)N(C)C(=O)[C@H](C(C)C)N(C)C(=O)[C@H](CC(C)C)N(C)C(=O)[C@H](CC(C)C)N(C)C(=O)[C@@H](C)NC(=O)[C@@H](C)NC(=O)[C@@H](CC(C)C)N(C)C(=O)[C@@H](C(C)C)NC(=O)[C@@H](CC(C)C)N(C)C(=O)CN(C)C1=O` (stereo not given in full) gave an IC20 of more than 10 µM.

The compound `C/C=C/C[C@@H](C)[C@@H](O)[C@H]1C(=O)N[C@@H](CCC)C(=O)N(C)CC(=O)N(C)[C@H](CC(C)C)C(=O)N[C@H](C(C)C)C(=O)N[C@@H](CC(C)C)C(=O)N[C@@H](C)C(=O)N[C@H](C)C(=O)N(C)[C@@H](CC(C)C)C(=O)N(C)[C@@H](CC(C)C)C(=O)N(C)[C@@H](C(C)C)C(=O)N1C` came in with an IC20 of 8.1 µM.

As to `C/C=C/C[C@@H](C)[C@@H](O)[C@H]1C(=O)N[C@@H](CC)C(=O)N(C)CC(=O)N(C)[C@H](CC(C)C)C(=O)N[C@H](C(C)C)C(=O)N[C@@H](CC(C)C)C(=O)N[C@@H](C)C(=O)N[C@H](C)C(=O)N(C)[C@@H](CC(C)C)C(=O)N(C)[C@@H](CC(C)C)C(=O)N(C)[C@@H](C(C)C)C(=O)N1C`, the IC20 was more than 10 µM.

As to `C/C=C/C[C@@H](C)[C@@H](O)[C@H]1C(=O)N[C@@H](CCC)C(=O)N(C)CC(=O)N(C)[C@H](CC(C)C)C(=O)N[C@@H](CC(C)C)C(=O)N(C)[C@H](CC(C)C)C(=O)N[C@@H](C)C(=O)N[C@H](C)C(=O)N(C)[C@@H](CC(C)C)C(=O)N(C)[C@@H](CC(C)C)C(=O)N(C)[C@@H](C(C)C)C(=O)N1C`, the 20% effect level (IC20) was put at 8.9 µM.
